Experimental data as given in ChEMBL document CHEMBL3351344 (J Med Chem, 2014).

Key:
Liver microsome [1] = assay: Metabolic stability in human liver microsomes assessed as compound remaining at 10 uM after 30 mins; format: ADME; details: 0.5 h
How it was run: (§1)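 Compound at 10 µM was incubated for 30 min with liver microsomes (H = human, R = rat). Stability was expressed as percent of compound remaining.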

Liver microsome [2] = assay: Metabolic stability in rat liver microsomes assessed as compound remaining at 10 uM after 30 mins; format: ADME; details: 0.5 h; how it was run: as §1
[3] = Aqueous kinetic solubility of the compound in pH 7.4 PBS buffer; format: physicochemical
Cytochrome P450 2C9 = Cytochrome P450 2C9 (Homo sapiens, UniProt P11712); assay: Inhibition of CYP2C9 (unknown origin)
Cytochrome P450 2C9, sequence (P11712 whole entry): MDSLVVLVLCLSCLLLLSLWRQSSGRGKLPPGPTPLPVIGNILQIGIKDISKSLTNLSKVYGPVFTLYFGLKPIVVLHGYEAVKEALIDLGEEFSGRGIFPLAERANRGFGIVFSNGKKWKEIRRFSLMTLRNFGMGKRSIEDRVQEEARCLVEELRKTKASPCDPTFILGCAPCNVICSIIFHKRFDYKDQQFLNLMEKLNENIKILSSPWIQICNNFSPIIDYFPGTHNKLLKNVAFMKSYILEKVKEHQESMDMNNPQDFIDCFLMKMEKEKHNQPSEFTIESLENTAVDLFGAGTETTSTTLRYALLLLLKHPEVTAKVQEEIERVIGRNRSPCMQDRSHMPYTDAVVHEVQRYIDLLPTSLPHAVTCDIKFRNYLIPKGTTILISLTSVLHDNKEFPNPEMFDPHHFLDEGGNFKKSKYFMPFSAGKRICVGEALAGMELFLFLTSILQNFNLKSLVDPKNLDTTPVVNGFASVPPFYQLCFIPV

Cytochrome P450 2C19 = Cytochrome P450 2C19 (Homo sapiens, UniProt P33261); assay: Inhibition of CYP2C19 (unknown origin)
Cytochrome P450 2C19, sequence (P33261 whole entry): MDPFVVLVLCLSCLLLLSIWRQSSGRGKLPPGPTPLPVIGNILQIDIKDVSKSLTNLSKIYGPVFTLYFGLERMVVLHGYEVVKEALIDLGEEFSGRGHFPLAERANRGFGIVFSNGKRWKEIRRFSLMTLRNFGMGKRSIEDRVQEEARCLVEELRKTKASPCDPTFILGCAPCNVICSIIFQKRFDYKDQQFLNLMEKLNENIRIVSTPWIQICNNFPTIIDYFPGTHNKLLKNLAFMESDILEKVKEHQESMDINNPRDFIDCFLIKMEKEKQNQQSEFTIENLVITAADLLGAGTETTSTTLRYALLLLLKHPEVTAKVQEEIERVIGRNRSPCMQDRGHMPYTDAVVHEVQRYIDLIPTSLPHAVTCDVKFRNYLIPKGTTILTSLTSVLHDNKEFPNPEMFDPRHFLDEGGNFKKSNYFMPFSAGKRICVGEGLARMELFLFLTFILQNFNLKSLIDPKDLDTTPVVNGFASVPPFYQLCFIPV

Cytochrome P450 2D6 = Cytochrome P450 2D6 (Homo sapiens, UniProt P10635); assay: Inhibition of CYP2D6 (unknown origin)
Cytochrome P450 2D6, sequence (P10635 whole entry): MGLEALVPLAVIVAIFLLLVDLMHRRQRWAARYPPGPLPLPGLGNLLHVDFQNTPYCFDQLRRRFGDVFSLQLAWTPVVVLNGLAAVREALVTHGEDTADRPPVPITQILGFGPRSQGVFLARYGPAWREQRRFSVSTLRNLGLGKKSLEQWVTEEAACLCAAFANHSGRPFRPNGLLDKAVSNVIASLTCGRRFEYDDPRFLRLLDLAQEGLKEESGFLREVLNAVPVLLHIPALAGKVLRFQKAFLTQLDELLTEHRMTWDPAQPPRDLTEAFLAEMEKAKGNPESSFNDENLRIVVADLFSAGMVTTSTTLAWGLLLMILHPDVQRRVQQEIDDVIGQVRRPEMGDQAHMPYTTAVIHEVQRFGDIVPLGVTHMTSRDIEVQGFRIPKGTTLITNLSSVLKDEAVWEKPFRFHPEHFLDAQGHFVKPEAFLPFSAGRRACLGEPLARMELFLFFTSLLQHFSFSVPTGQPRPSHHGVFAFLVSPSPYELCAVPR

[4] = target: T1, Retinol-binding protein 4 (Homo sapiens, UniProt P02753)
[5] = target: T1, Retinol-binding protein 4; remark: listed apart in the source
Cytochrome P450 3A4 = Cytochrome P450 3A4 (Homo sapiens, UniProt P08684); assay: Inhibition of CYP3A4 (unknown origin)
Cytochrome P450 3A4, sequence (P08684 whole entry): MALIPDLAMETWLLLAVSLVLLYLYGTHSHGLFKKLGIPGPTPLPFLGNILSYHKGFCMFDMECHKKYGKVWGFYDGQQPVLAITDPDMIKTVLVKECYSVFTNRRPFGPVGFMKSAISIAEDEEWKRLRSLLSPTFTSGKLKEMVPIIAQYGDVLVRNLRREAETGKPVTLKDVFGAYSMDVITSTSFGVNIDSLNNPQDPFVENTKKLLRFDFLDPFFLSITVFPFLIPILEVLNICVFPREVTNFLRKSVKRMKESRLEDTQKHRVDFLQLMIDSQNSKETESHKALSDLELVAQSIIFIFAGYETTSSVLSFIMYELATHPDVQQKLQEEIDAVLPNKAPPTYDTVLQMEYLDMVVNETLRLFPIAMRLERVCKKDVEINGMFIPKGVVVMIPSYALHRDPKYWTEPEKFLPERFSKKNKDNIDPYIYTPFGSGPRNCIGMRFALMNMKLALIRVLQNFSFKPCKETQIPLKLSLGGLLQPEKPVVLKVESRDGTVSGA

[6] = Cmax in Sprague-Dawley rat plasma at 0.5 mg/kg, iv; format: ADME, organism-based; parameters: dose 0.5 mg/kg, route intravenous
How it was run: (§2)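 Groups of three drug-naive adult male Sprague-Dawley rats. Dosing was iv at 0.5 mg/kg once on day 0, or po at 5 mg/kg once on day 0 or once daily from day 0 to day 6. Cmax is the maximum observed plasma concentration. Pre-dose plasma was also sampled on day 6, and urine was collected 0–48 h after iv dosing.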

[7] = Cmax in Sprague-Dawley rat plasma at 5 mg/kg, po; format: ADME, organism-based; parameters: dose 5 mg/kg, route oral; how it was run: as §2
[8] = Apparent half-life of the terminal phase of elimination in Sprague-Dawley rat plasma at 0.5 mg/kg, iv; format: ADME, organism-based; parameters: dose 0.5 mg/kg, route intravenous; details: read-out: betat1/2(app) (converted)
How it was run: (§3)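 Three drug-naive adult male Sprague-Dawley rats per group, given a single iv dose on day 0. Compound was measured in plasma over time. Parameters were derived from the plasma concentration–time curve: terminal-phase half-life, total body clearance, and steady-state volume of distribution. Urine was also collected from 0 to 48 h.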

[9] = Apparent half-life of the terminal phase of elimination in Sprague-Dawley rat plasma at 5 mg/kg, po; format: ADME, organism-based; parameters: dose 5 mg/kg, route oral; details: read-out: betat1/2(app) (converted)
How it was run: (§4)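 Adult male Sprague-Dawley rats, drug-naive, three per group. Plasma levels gave the terminal-phase half-life. Bioavailability F = (AUCINF po × dose iv) ÷ (AUCINF iv × dose po), using a 0.5 mg/kg iv reference group.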

[10] = AUClast in Sprague-Dawley rat plasma at 0.5 mg/kg, iv; format: ADME, organism-based; parameters: time 0 - last, dose 0.5 mg/kg, route intravenous
How it was run: (§5)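 Single intravenous dose of 0.5 mg/kg given on day 0 to a group of three drug-naive adult male Sprague-Dawley rats. Compound was measured in plasma over time, and urine was collected from 0 to 48 h. AUClast runs from 0 to the last quantifiable time point; AUC(0–inf) is extrapolated to infinity. Values are group means.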

[11] = AUClast in Sprague-Dawley rat plasma at 5 mg/kg, po; format: ADME, organism-based; parameters: time 0 - last, dose 5 mg/kg, route oral
How it was run: (§6)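 Oral dosing at 5 mg/kg in groups of three drug-naive adult male Sprague-Dawley rats, given either once on day 0 or once daily from day 0 to day 6. Plasma was sampled after the day 0 or day 6 dose. AUClast runs from 0 to the last quantifiable point; AUC(0–inf) is extrapolated to infinity. Values are means.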

[12] = AUC (0 to infinity) in Sprague-Dawley rat plasma at 0.5 mg/kg, iv; format: ADME, organism-based; parameters: time infinity, dose 0.5 mg/kg, route intravenous; how it was run: as §5
[13] = AUC (0 to infinity) in Sprague-Dawley rat plasma at 5 mg/kg, po; format: ADME, organism-based; parameters: time infinity, dose 5 mg/kg, route oral; how it was run: as §6
[14] = Clearance in Sprague-Dawley rat plasma at 0.5 mg/kg, iv; format: ADME, organism-based; parameters: dose 0.5 mg/kg, route intravenous; how it was run: as §3
[15] = Volume of distribution at steady state in Sprague-Dawley rat plasma at 0.5 mg/kg, iv; format: ADME, organism-based; parameters: dose 0.5 mg/kg, route intravenous; details: read-out: Vdss; how it was run: as §3
[16] = Oral bioavailability in Sprague-Dawley rat plasma at 5 mg/kg; format: ADME, organism-based; how it was run: as §4
in vivo [17] = details: Sprague-Dawley, rat, plasma, iv, 0.5 mg/kg
in vivo [18] = details: Sprague-Dawley, rat, plasma, po, 5 mg/kg

Row | SMILES | Stability (Liver microsome [1]) [%] | Stability (Liver microsome [2]) [%] | Kinetic_solubility [3] [µM] | IC50 [4] [µM] | IC50 [5] [µM] | also measured
1 | O=C(O)c1ccccc1NC(=O)N1CCC(c2ccccc2C(F)(F)F)CC1 | 3 | 85 | 57 |  |  | IC50 (Cytochrome P450 2C9): > 100 µM; IC50 (Cytochrome P450 2C19): 52 µM; IC50 (Cytochrome P450 2D6): 100 µM
2 | CS(=O)(=O)NC(=O)c1ccccc1NC(=O)N1CCC(c2ccccc2C(F)(F)F)CC1 |  |  |  | 0.298 |  | 
3 | O=C(NS(=O)(=O)C1CC1)c1ccccc1NC(=O)N1CCC(c2ccccc2C(F)(F)F)CC1 |  |  |  | 0.244 | 5.31 | 
4 | O=C(NS(=O)(=O)c1ccccc1)c1ccccc1NC(=O)N1CCC(c2ccccc2C(F)(F)F)CC1 |  |  |  | > 3 |  | 
5 | O=C(O)C(=O)N1CCC(c2ccccc2C(F)(F)F)CC1 |  |  |  | 0.234 | 3.13 | 
6 | O=C(O)CC(=O)N1CCC(c2ccccc2C(F)(F)F)CC1 |  |  |  | 1.47 |  | 
7 | O=C(O)CCC(=O)N1CCC(c2ccccc2C(F)(F)F)CC1 |  |  |  | > 3 |  | 
8 | CN(CCOc1ccccc1C(F)(F)F)C(=O)Nc1ccccc1C(=O)O |  |  |  | 1.9 | 2.65 | 
9 | CN(CCOc1ccc(Cl)cc1C(C)(C)C)C(=O)Nc1ccccc1C(=O)O |  |  |  | > 3 |  | 
10 | CN(CCOc1ccccc1C(C)(C)C)C(=O)Nc1ccccc1C(=O)O | 1.1 |  |  |  |  | 
11 | CN(CCOc1ccc(F)cc1C(C)(C)C)C(=O)Nc1ccccc1C(=O)O | 3.2 |  |  | 0.141 |  | 
12 | O=C(O)c1ccccc1NC(=O)N1CCc2ccccc2CC1 |  |  |  | > 3 |  | 
13 | O=C(O)c1ccccc1NC(=O)N1C[C@@H]2[C@H](C1)[C@H]2c1ccccc1C(F)(F)F |  |  |  | > 3 |  | 
14 | O=C(O)c1ccccc1NC(=O)N1C[C@@H]2[C@H](C1)[C@@H]2c1ccccc1C(F)(F)F |  |  |  | > 3 |  | 
15 | O=C(O)c1ccccc1NC(=O)N1CC2(C1)CN(c1ccccc1C(F)(F)F)C2 |  |  |  | > 3 |  | 
16 | O=C(O)c1ccccc1NC(=O)N1CC(c2ccccc2C(F)(F)F)C1 |  |  |  | > 3 | 8.38 | 
17 | O=C(O)c1ccccc1NC(=O)N1CC(Oc2ccccc2C(F)(F)F)C1 |  |  |  | 1.44 |  | 

Row | SMILES | Stability (Liver microsome [1]) [%] | Stability (Liver microsome [2]) [%] | Kinetic_solubility [3] [µM] | IC50 [4] [µM] | IC50 [5] [µM] | also measured
18 | O=C(O)c1ccccc1NC(=O)N1CCC2(CCc3ccccc32)CC1 |  |  |  | 3.76 |  | 
19 | O=C(O)c1ccccc1NC(=O)N1C[C@H]2C[C@@H](c3ccccc3C(F)(F)F)C[C@H]2C1 | 100 | 75 | 55 | 0.0727 | 0.294 | IC50 (Cytochrome P450 2C9): 0.34 µM; IC50 (Cytochrome P450 2C19): 29 µM; IC50 (Cytochrome P450 2D6): > 100 µM; IC50 (Cytochrome P450 3A4): 28 µM; Cmax [6]: 2940 ng/mL; Cmax [7]: 7830 ng/mL; half-life [8]: 10.3 h; half-life [9]: 7.6 h; AUC(0-t) [10]: 13200 ng·h/mL; AUC(0-t) [11]: 62100 ng·h/mL; AUC(0-inf) [12]: 14300 ng·h/mL; AUC(0-inf) [13]: 63000 ng·h/mL; clearance [14]: 0.588 mL/min/kg; Vd [15]: 0.523 L/kg; bioavailability [16]: 44%; Tmax (in vivo [17]): 4.98 min; Tmax (in vivo [18]): 0.33 h
20 | O=C(O)c1ccccc1NC(=O)N1C[C@H]2C[C@H](c3ccccc3C(F)(F)F)C[C@H]2C1 |  |  |  | > 3 |  | 
21 | O=C(O)c1cc(F)ccc1NC(=O)N1C[C@H]2C[C@@H](c3ccccc3C(F)(F)F)C[C@H]2C1 | 57 | 100 | 55 | 0.0888 | 0.285 | IC50 (Cytochrome P450 2C9): 0.33 µM; IC50 (Cytochrome P450 2C19): 31 µM; IC50 (Cytochrome P450 2D6): > 100 µM; IC50 (Cytochrome P450 3A4): 53 µM
22 | COc1ccc(NC(=O)N2C[C@H]3C[C@@H](c4ccccc4C(F)(F)F)C[C@H]3C2)c(C(=O)O)c1 | 89 | 72 | 34 | 0.17 |  | IC50 (Cytochrome P450 2C9): 13 µM; IC50 (Cytochrome P450 2C19): 75 µM; IC50 (Cytochrome P450 2D6): > 100 µM; IC50 (Cytochrome P450 3A4): 8 µM
23 | O=C(O)c1cc(Cl)ccc1NC(=O)N1C[C@H]2C[C@@H](c3ccccc3C(F)(F)F)C[C@H]2C1 | 89 | 87 | 60 | […] |  | 
24 | CS(=O)(=O)c1ccc(NC(=O)N2C[C@H]3C[C@@H](c4ccccc4C(F)(F)F)C[C@H]3C2)c(C(=O)O)c1 | 100 | 100 | > 100 | 0.163 | 1.55 | IC50 (Cytochrome P450 2C9): 8.7 µM; IC50 (Cytochrome P450 2C19): 32 µM; IC50 (Cytochrome P450 2D6): > 100 µM; IC50 (Cytochrome P450 3A4): 42 µM
25 | O=C(O)c1cccnc1NC(=O)N1C[C@H]2C[C@@H](c3ccccc3C(F)(F)F)C[C@H]2C1 | 83 | 81 | 82 | > 3 |  | IC50 (Cytochrome P450 2C9): 27 µM; IC50 (Cytochrome P450 2C19): 33 µM; IC50 (Cytochrome P450 2D6): > 100 µM; IC50 (Cytochrome P450 3A4): > 100 µM
26 | O=C(O)c1cnccc1NC(=O)N1C[C@H]2C[C@@H](c3ccccc3C(F)(F)F)C[C@H]2C1 | 81 | 82 | 29 | 0.0187 | 0.179 | IC50 (Cytochrome P450 2C9): 5.6 µM; IC50 (Cytochrome P450 2C19): 2.1 µM; IC50 (Cytochrome P450 2D6): > 100 µM; IC50 (Cytochrome P450 3A4): < 0.046 µM
27 | Cc1cc(NC(=O)N2C[C@H]3C[C@@H](c4ccccc4C(F)(F)F)C[C@H]3C2)c(C(=O)O)cn1 | 71 | 76 | 93 |  |  | IC50 (Cytochrome P450 2C9): 1 µM; IC50 (Cytochrome P450 2C19): 12 µM; IC50 (Cytochrome P450 2D6): > 100 µM; IC50 (Cytochrome P450 3A4): 1.1 µM
28 | O=C(O)c1cnncc1NC(=O)N1C[C@H]2C[C@@H](c3ccccc3C(F)(F)F)C[C@H]2C1 | 97 | 61 | > 100 | 0.024 | 0.121 | IC50 (Cytochrome P450 2C9): 17 µM; IC50 (Cytochrome P450 2C19): 6 µM; IC50 (Cytochrome P450 2D6): > 100 µM; IC50 (Cytochrome P450 3A4): 12 µM
29 | C[C@H](NC(=O)N1C[C@H]2C[C@@H](c3ccccc3C(F)(F)F)C[C@H]2C1)C(=O)O |  |  |  | 1.48 |  | 
30 | C[C@@H](NC(=O)N1C[C@H]2C[C@@H](c3ccccc3C(F)(F)F)C[C@H]2C1)C(=O)O |  |  |  | > 3 |  | 
31 | O=C(O)[C@@H](NC(=O)N1C[C@H]2C[C@@H](c3ccccc3C(F)(F)F)C[C@H]2C1)c1ccccc1 |  |  |  | 0.124 | 0.829 | 
32 | O=C(O)[C@H](NC(=O)N1C[C@H]2C[C@@H](c3ccccc3C(F)(F)F)C[C@H]2C1)c1ccccc1 |  |  |  | 1.32 | 8.34 | 
33 | O=C(O)C1CCCN1C(=O)N1CCC(c2ccccc2C(F)(F)F)CC1 (racemic) |  |  |  | > 3 |  | 
